Calls of active or inactive are those of the source. The calls are words filed in the database; no cut-off is given here.
What was measured:
[1] = system: Enterovirus A71; test: Antiviral activity against Human enterovirus 71 in human rhabdomyosarcoma cells assessed as virus-induced cell death after 72 hrs; format: functional, organism-based; conditions: Enterovirus A
How it was run: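 RD cells seeded at 1.1×10^5 cells/mL in DMEM with 10% FBS, grown 24-30 h at 37 °C to about 90% confluence. Virus (100 TCID50) mixed with test compound was adsorbed 1 h at 35 °C, then overlaid with DMEM, 2% FBS, 0.1% DMSO for 72 h at 35 °C. Formaldehyde fixation, crystal violet stain, A570. EC50 is 50% reduction of virus-induced cell death versus virus control. Triplicate, at least twice.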

[2] = system: RD; test: Cytotoxicity against human RD cells; format: cell-based
[3] = Inhibition of Human enterovirus 71 TW/2231/98 recombinant protease 3C expressed in Escherichia coli JM109 competent cells; set-up: species or system Enterovirus A71
How it was run: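 His-tagged EV71 3C protease expressed in E. coli […] and purified on Ni–NTA. Fluorescence read at 538 nm with excitation at 355 nm. Initial velocities over the first 5 min were plotted against inhibitor concentration and fitted to a hyperbolic activity equation to give IC50.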

[4] = system: Echovirus E6; test: Antiviral activity against Human echovirus 6; format: functional, organism-based; conditions: Enterovirus B
[5] = system: Echovirus E9; test: Antiviral activity against Human echovirus 9; format: functional, organism-based; conditions: Enterovirus B
[6] = (§1) Inhibition of Human enterovirus 71 TW/2231/98 recombinant protease 3C expressed in Escherichia coli JM109 competent cells by time dependent assay; set-up: species or system Enterovirus A71
How it was run: (§2)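 Time-dependent inactivation: 0.5 μM 3C protease incubated with 1–10 μM inhibitor in the fluorogenic peptide assay (10 mM MES pH 6.5, 25 °C). Activity loss versus incubation time was fitted to a single exponential to give kobs. Half-life (ln2/kobs) was replotted against reciprocal inhibitor concentration to give kinact and Ki.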

[7] = system: Enterovirus A71; test: as §1; how it was run: as §2
[8] = Selectivity index, ratio of CC50 for human RD cells to EC50 for Human enterovirus 71; format: toxicity, cell-based; conditions: for selectivity ratio: RD cells, read-out: Ratio CC50/EC50
[9] = system: RD; test: Inhibition of Human enterovirus 71 TW/2231/98 recombinant protease 3C in human RD cells at 0.01 to 1 uM after 48 hrs by Western blotting; format: cell-based; conditions: Enterovirus A71
How it was run: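 Confluent RD cells in DMEM with 10% fetal calf serum were infected with EV71 TW/2231/98 at MOI 0.01 with or without compound at 0.01–1 μM. After 48 h, total lysates were run on 12% SDS–PAGE and blotted with mouse monoclonal anti-3C and anti-β-actin antibodies. Detection used an HRP anti-mouse secondary (1:2000) and ECL.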

In the case of `CCOC(=O)/C=C/[C@H](C[C@@H]1CCNC1=O)NC(=O)[C@H](Cc1ccccc1)NC(=O)/C=C/c1ccc2c(c1)OCO2`, the EC50 [1] is reported as 1800 nM, the CC50 [2] is reported as over 25000 nM and the IC50 [3] is reported as 10600 nM.
For `O=C[C@H](C[C@@H]1CCNC1=O)NC(=O)[C@H](Cc1ccccc1)NC(=O)/C=C/c1ccc2c(c1)OCO2`, the EC50 [1] was 160 nM, the CC50 [2] was over 25000 nM and the IC50 [3] was under 500 nM.
`O=C[C@H](C[C@@H]1CCNC1=O)NC(=O)[C@H](Cc1ccccc1)NC(=O)OCc1ccccc1` gave an EC50 [1] of 31 nM, a CC50 [2] of 23600 nM and an IC50 [3] of under 500 nM.
With `CCOC(=O)/C=C/[C@H](C[C@@H]1CCNC1=O)NC(=O)[C@H](Cc1ccccc1)NC(=O)/C=C/c1ccccc1` the EC50 [1] was 1300 nM, the CC50 [2] was 8000 nM and the IC50 [3] was 10000 nM.
`CCOC(=O)/C=C/[C@H](C[C@@H]1CCNC1=O)NC(=O)[C@H](Cc1ccccc1)NC(=O)OC(C)(C)C` showed an EC50 [1] of over 20000 nM and an IC50 [3] of over 20000 nM.
`Cc1cc(/C=C/C(=O)N[C@@H](Cc2ccccc2)C(=O)N[C@H](C=O)C[C@@H]2CCNC2=O)no1` showed an EC50 [1] of 940 nM, a CC50 [2] of over 25000 nM and an IC50 [3] of under 500 nM.
`O=C[C@H](C[C@@H]1CCNC1=O)NC(=O)[C@H](Cc1ccccc1)NC(=O)/C=C/c1ccccc1` showed an EC50 [1] of 96 nM, a CC50 [2] of over 25000 nM and an IC50 [3] of under 500 nM.
Molecule `CCOC(=O)/C=C/[C@H](C[C@@H]1CCNC1=O)NC(=O)[C@@H](CC(=O)[C@@H](NC(=O)c1cc(C)on1)C(C)C)Cc1ccc(F)cc1` [RUPINTRIVIR] has an EC50 [4] of 43 nM and an EC50 [5] of 15 nM.
In the case of `CCOC(=O)/C=C/[C@H](C[C@@H]1CCNC1=O)NC(=O)[C@H](Cc1ccccc1)NC(=O)/C=C/c1ccc(N(C)C)cc1`, the Ki [6] is reported as 2600 nM, the Kinact [7] is reported as 0.077 min⁻¹ and the EC50 [1] is reported as 2900 nM. The CC50 [2] was 21400 nM and the IC50 [3] was 8200 nM.
For `O=C[C@H](C[C@@H]1CCNC1=O)NC(=O)[C@H](Cc1ccccc1)NC(=O)/C=C/c1ccc(Cl)cc1F`, the “Ratio CC50/EC50” value ([8]; rd) was 714, the EC50 [1] was 7 nM and the CC50 [2] was 5100 nM. For the same molecule, the IC50 [3] was under 500 nM.
In the case of `CN(C)c1ccc(/C=C/C(=O)N[C@@H](Cc2ccccc2)C(=O)N[C@H](C=O)C[C@@H]2CCNC2=O)cc1`, the selectivity ratio [8] is reported as over 1000, the EC50 [1] is reported as 18 nM and the CC50 [2] is reported as over 25000 nM. For the same molecule, the IC50 [3] was under 500 nM.
For `Cc1ccc(/C=C/C(=O)N[C@@H](Cc2ccccc2)C(=O)N[C@H](C=O)C[C@@H]2CCNC2=O)cc1`, the selectivity ratio [8] was over 1000, the EC50 [1] was 26 nM and the Activity [9] was “Active”. The CC50 [2] was over 25000 nM and the IC50 [3] was under 500 nM.

— ChEMBL document CHEMBL1155789, “Design, synthesis, and evaluation of 3C protease inhibitors as anti-enterovirus 71 agents” (Bioorg Med Chem, 2008)
